Compound activity (PubChem)
This is a sample that favours compounds with a hit; in the whole collection about 3% have one here.
N-glyco inh – N-linked glycosylation inhibition; D54 ERlucT glycosylation luciferase reporter, 24 h; percent of 100 nM tunicamycin response; 360,000 compounds, 0.23% hits; reporter increase, % at 12.5 µM;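 active = mean luciferase reporter signal, scaled so untreated is 0 and the glycosylation-blocking control 100, at or above a set limit in every replicate; inconclusive = mean reaches the limit but not every replicate does; inactive = mean below the limit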;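 note: luciferase carries N-glycosylation sites so blocking glycosylation raises the light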
T cruzi inh – blocks replication of Trypanosoma cruzi; 300,000 compounds, 1.4% hits; inhibition, % (test concentration not listed); T. cruzi beta-gal in NIH3T3, luminescence, 90 h; AID 1885;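 active = mean inhibition across valid replicates above about 55%, limit read from the data; inconclusive = mean below that limit but half or more replicates reach it; inactive = mean below it, under half of replicates reach it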;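 note: signal also drops with host cell toxicity which is not excluded here; higher percent means less beta-gal luminescence so fewer parasites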
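Material: NIH/3T3 host cells with β-galactosidase reporter T. cruzi; Input: 5,000 host fibroblasts per well; Medium: DMEM, 2% fetal bovine serum; Compound: 50 nL DMSO compound solution per well; Schedule: 3 h host attachment, then at least 90 h co-culture; Detection: luminescent β-galactosidase signal after 60 min lysis.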
PfHsp90 set2 – reduces growth (ATP signal) of yeast expressing P. falciparum Hsp90; 310,000 compounds, 0.32% hits; inhibition, % at 9.4 µM; S. cerevisiae expressing PfHsp90, BacTiter-Glo ATP, 48 h; yeast lacking PDR1 and PDR3 efflux regulators;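 active = every replicate shows inhibition above about 80%, whatever the replicate mean, limit read from the data; inconclusive = mean inhibition reaches the set limit but some replicate falls short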
CaV13 ICDI inh – Primary screen for inhibitors of IQ motif and Ca2+-dependent inactivation inhibitor domain binding in CACNA1D, Förster resonance energy transfer in living cells, …; HEK cells, CFP/YFP FRET ICDI-IQ, plate reader, 10 min; percent FRET-ratio fall versus neutral wells; inhibition, % at 12.3 µM; 340,000 compounds, 0.098% hits;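 active = mean replicate inhibition of at least 30% and at least 1% of replicates passing that level; inconclusive = only one of the two criteria is met; inactive = neither criterion is met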
HSF-1 act – increases HSF-1 driven luciferase reporter signal; NIH3T3-HGL HSF-1 luciferase reporter, MG132, 8 h; 100% = twice DMSO control signal; 300,000 compounds, 1.7% hits; activation, % at 9 µM;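 active = mean replicate activation of at least 50% with a set share of replicates each reaching 50%; inconclusive = only one of those two conditions met; inactive = mean below 50% and too few replicates reaching it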
PvdQ acylase – P. aeruginosa PvdQ acylase inhibition; purified PvdQ acylase, fluorescence plate reader; inhibition, % at 10 µM; 340,000 compounds, 0.063% hits; AID 488965; in the data active = inhibition above about 30%, passing the limit was not always enough; inconclusive = no clear call, values can overlap the other calls
Hits are given with their value; - = inactive; ? = inconclusive; . = not tested or not shown.

SMILES	N-glyco inh	T cruzi inh	PfHsp90 set2	CaV13 ICDI inh	HSF-1 act	PvdQ acylase
CN(C)S(=O)(=O)Oc1ccccc1C(=O)Nc1ccc(F)cc1F	-	-	-	-	-	-
Cc1cc(C)nc(Sc2nc(Cl)nc(N(c3ccccc3)c3ccccc3)n2)n1	-	-	-	.	54	-
COc1cccc(/C=N/Nc2nc(Nc3ccc([N+](=O)[O-])cc3)nc(N3CCCC3)n2)c1O	-	55	-	-	-	-
COc1ccc(S(=O)(=O)NC(=O)C2(C)CCN2C(=O)CCC2CCCC2)cc1OC (stereo not given)	-	.	.	-	.	.
OCCCn1c(C2CCCN2c2nc(-c3ccc(F)cc3)cs2)nc2cc(C(F)(F)F)ccc21 (stereo not given)	-	-	.	-	-	-
CC1=CC(=NOC(=O)/C=C/c2ccccc2)C=C(C)C1=O	-	-	.	-	-	-
N#CC1(NC(=O)Cn2ncc(Cl)c(Cl)c2=O)CCCCC1	-	63	-	-	-	-
CCc1ccc2[nH]c(=O)c(C3C(C#N)=C(N)Oc4c3ccc3cccnc43)cc2c1 (stereo not given)	-	59	-	-	-	-
O=C(Nc1ccc(Br)cc1)c1cc2ccccn2n1	-	-	-	-	70.6	-
O=c1c(Cl)c(Cl)cnn1Cc1nnc(-c2ccc(Cl)cc2)o1	-	60	-	-	-	-
COc1ccc(C2CC(=O)C(c3cccc(C)c3)=CN2Cc2ccccc2)cc1 (stereo not given)	.	.	.	-	.	.
CC(=O)N1CCN(c2ccc(NC(=O)c3ccccc3Cl)cc2)CC1	-	-	-	-	-	-
C/C(=N\Nc1cccc2cccnc12)c1ccc(N)cc1	-	-	-	-	-	-
O=C(N[C@H](C(=O)N1CCC[C@H]1C(=O)NC1CCCC1)C1CCCCC1)c1ccccn1	.	.	.	-	.	.
COc1ccc(C(=O)Nc2ccc(S(=O)(=O)N3CCCC3)cc2)c(OC)c1	-	77	-	-	-	-
O=c1c2ccccc2sn1-c1cccc(Cl)c1	-	.	.	-	.	.
CCC(=O)Nc1ccc(C(=O)OCc2ccc(Cl)c(Cl)c2)cc1	-	-	-	-	-	-
Nc1nc2ccc(Cl)cc2cc1C(=O)NCCCN1CCOCC1	.	.	.	-	.	.
CCC(=O)N1CCCC(C)(C(=O)Nc2nccc3ccccc23)C1 (stereo not given)	-	.	.	-	.	.
Cc1nc2scc(-c3ccccc3)c2c(=O)n1N	-	-	-	-	-	-
O=C(NCc1ccco1)c1cc(-c2ccc3c(c2)OCO3)on1	-	-	-	-	71	-
COc1ccc(N2CCN(c3nc(Nc4ccc(C)c(F)c4)nc(N4CCCC4)n3)CC2)cc1	-	68	-	-	-	-
COC(=O)[C@]12C[C@H](CC(=O)N3CCC(c4ccccc4)CC3)C(=O)N(CCc3ccc(OC)c(OC)c3)C1=C[C@H](C(C)(C)C)O[C@@H]2C	.	.	.	-	.	.
OC(c1ccccc1)(c1ccccc1)C1CCN(CCCOc2cccc(F)c2)CC1	.	.	.	-	.	.
CSc1ccccc1C(=O)C1CCCN(Cc2cnn(-c3ccccc3)c2)C1 (stereo not given)	-	74	-	-	-	-
SMILES	N-glyco inh	T cruzi inh	PfHsp90 set2	CaV13 ICDI inh	HSF-1 act	PvdQ acylase
COc1cc2c(cc1OC)[C@@]1(c3ccccc3)CCCC[C@H]1[C@@H]2NC(=O)C(F)(F)F	.	.	.	-	.	.
CC(C)OCCCn1c(=N)c(C(N)=S)cc2c(=O)n3ccccc3nc21	-	69.0	-	44.7	-	-
O=C(Cc1ccccc1)N/N=C/c1cc(Br)c(Br)o1	-	-	-	-	80	-
NC(=O)c1sc2nc(-c3cccnc3)ccc2c1N	-	-	.	-	-	.
CC(C)OC(=O)CCCCCN1C(=O)CSC1=S	-	56	-	-	-	-
O=C(CCn1c(=O)oc2ccccc21)N1CCCCCC1	-	-	.	-	-	-
Cc1ccc(S(=O)(=O)NC(=O)ON=Cc2ccc3c(c2)OCO3)cc1	.	.	.	-	.	.
O=c1c2ccccc2sn1-c1ccc(S(=O)(=O)N2CCCC2)cc1	-	62.6	-	.	-	-
Cc1ccc(NC(=O)c2cnn(-c3ccccc3)c2C)cc1	-	-	-	-	72.0	-
CSCc1ccc(C(=O)NCc2ccc(C)cc2)cc1	-	-	-	-	-	-
CCOC(=O)Cc1csc(SCC(=O)Nc2cccc(C#N)c2)n1	-	-	-	-	-	-
COc1cc(-c2cnc3c(NC(C)=O)cc(-c4ccccc4CN(C)C)cn23)cc(OC)c1OC	40	.	.	-	.	.
Cc1nc2scc(-c3ccccc3)c2c(=O)n1N=C1C=CC(=O)C=C1	.	67	.	-	-	.
CC1(C)CC(=O)C=C(c2ccc(-c3cccc(C(N)=O)c3)cc2)C1=O	-	.	.	-	.	.
O=C(CCC(=O)N1CCN(c2ccc(O)cc2)CC1)c1ccc(Br)cc1	.	-	.	.	91	.
Nc1cccc(Oc2c(F)c(F)c(Oc3cccc(N)c3)c(F)c2F)c1	-	-	85	-	-	-
O=C(C1=C[C@@H](c2csc3ccccc23)C[C@@H](OCc2ccc(CO)cc2)O1)N1CCN(Cc2ccccc2)CC1	-	68	.	.	-	-
c1ccc2oc(SCc3nc4ccccc4s3)nc2c1	-	-	-	.	67.0	-
COc1ccc(/C=N/NC(=O)c2sccc2C)c2ccccc12	-	-	-	-	-	-
COc1cc(NS(=O)(=O)c2cc(C)ccc2OC)c(OC)cc1Cl	-	-	-	-	67.4	-
Cc1ccccc1C(=O)NC1CCCCN(C)C1=O (stereo not given)	.	.	.	-	.	.
O=C(CSc1nc2cc(Cl)ccc2c(=O)n1Cc1ccco1)Nc1ccc(S(=O)(=O)N2CCOCC2)cc1	-	-	-	-	78.9	-
Cc1occc1C(=O)N/N=C/c1ccc(OCc2ccccc2)cc1	-	-	-	-	53	-
COc1cc(OC)cc(-c2cc3nc(C)c(CCC(=O)NC(C)CCc4ccco4)c(C)n3n2)c1 (stereo not given)	-	65	-	-	-	-
CCCn1ncc(CN2CCCC(C(=O)c3cccc(OC(C)C)c3)C2)c1C (stereo not given)	-	55	-	-	-	-
SMILES	N-glyco inh	T cruzi inh	PfHsp90 set2	CaV13 ICDI inh	HSF-1 act	PvdQ acylase
Cc1onc(-c2ccccc2)c1C(=O)NC(=S)NNC(=O)c1ccc(O)cc1O	-	-	-	-	-	-
O=C(Nc1ccc(Br)cc1F)c1nc[nH]c1C(=O)N1CCc2ccccc2C1	-	.	.	-	.	.
COC(=O)c1ccc(CN2CCCC(CCC(=O)NCc3ccc(C)o3)C2)cc1 (stereo not given)	-	69	-	-	-	-
O=C1C2C3C=CC(C3)C2C(=O)N1c1ccc(-c2nc(-c3ccccc3)nc3ccccc23)cc1 (stereo not given)	.	.	.	-	.	.
COc1ccc(C)cc1NC(=O)C/C(C)=N/NC(=O)Cc1cccc2ccccc12	-	-	-	-	109	-
CC(=O)c1ccc2c(c1)N(Cc1ccccc1)C(=O)C(C)S2 (stereo not given)	-	.	.	-	.	.
